Columns and labels:
PC-3 = experiment: Cytotoxicity against human PC3 cells after 48 hrs by MTT assay; type: functional, cell-based; details: PC-3, 48 h
In short: (§1)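 MTT viability assay: cells exposed to compound for 48 h, MTT in RPMI-1640 added for a further 4 h at 37 °C, formazan dissolved in DMSO, absorbance at 570 nm. Triplicate wells, three independent experiments; IC50 (50% viability inhibition) computed by dose-effect analysis and reported as mean of three experiments. CA-4 as positive control.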

[1] = Cytotoxicity against human ECA109 cells after 48 hrs by MTT assay; type: functional, cell-based; details: ECa-109, 48 h; in short: as §1
A549 = experiment: Cytotoxicity against human A549 cells after 48 hrs by MTT assay; type: functional, cell-based; details: A549, 48 h; in short: as §1
SMMC-7721 [2] = experiment: Cytotoxicity against human SMMC7721 cells after 48 hrs by MTT assay; type: functional, cell-based; details: SMMC-7721, 48 h; in short: as §1
K562 = experiment: Cytotoxicity against human K562 cells after 48 hrs by MTT assay; type: functional, cell-based; details: K562, 48 h; in short: as §1
[3] = Inhibition of bovine tubulin polymerization by fluorescent plate reader analysis; design: species or system Bos taurus
SMMC-7721 [4] = experiment: Induction of apoptosis in human SMMC7721 cells at 0.5 uM after 48 hrs; type: functional
SMMC-7721 [5] = experiment: Cell cycle arrest in human SMMC7721 cells assessed as accumulation at S phase at 1 uM after 24 hrs by propidium iodide staining-based FACS analysis; type: functional
In short: (§2)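 SMMC-7721 cells (5 × 10⁴/mL) exposed 24 h to graded concentrations (0.01–1.0 µM) alongside DMSO and CA-4 controls; washed twice in PBS, fixed in 75% ethanol at −20 °C, RNase-treated at 37 °C for 0.5 h, stained with propidium iodide at 4 °C for 15 min, then analysed by flow cytometry for G2/M and S fractions.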

SMMC-7721 [6] = experiment: Cell cycle arrest in human SMMC7721 cells assessed as accumulation at G2/M phase at 1 uM after 24 hrs by propidium iodide staining-based FACS analysis; type: functional; in short: as §2
SMMC-7721 [7] = experiment: Cell cycle arrest in human SMMC7721 cells assessed as accumulation at G2/M phase at 0.1 uM after 24 hrs by propidium iodide staining-based FACS analysis; type: functional; in short: as §2
SMMC-7721 [8] = experiment: Induction of apoptosis in human SMMC7721 cells at 1 uM after 48 hrs; type: functional
SMMC-7721 [9] = experiment: Induction of apoptosis in human SMMC7721 cells at 0.1 uM after 48 hrs; type: functional
SMMC-7721 [10] = experiment: Cell cycle arrest in human SMMC7721 cells assessed as accumulation at S phase at 0.1 uM after 24 hrs by propidium iodide staining-based FACS analysis; type: functional; in short: as §2

In the case of `COc1ccc(-c2noc(N)c2-c2cc(OC)c(OC)c(OC)c2)cc1O`, the IC50 (PC-3) is reported as over 50 µM, the IC50 [1] is reported as over 50 µM and the IC50 (A549) is reported as over 50 µM.

`COc1ccc(-c2c(-c3cc(OC)c(OC)c(OC)c3)noc2N)cc1OC` gave an IC50 (PC-3) of 21.1 µM, an IC50 (SMMC-7721 [2]) of over 50 µM and an IC50 [1] of 20.6 µM. The IC50 (K562) was 1.27 µM and the IC50 (A549) was over 50 µM.

In the case of `COc1ccc(-c2c(-c3cc(OC)c(OC)c(OC)c3)noc2NC(C)=O)cc1OC`, the IC50 (PC-3) is reported as over 50 µM, the IC50 (SMMC-7721 [2]) is reported as 46.3 µM and the IC50 [1] is reported as 17.7 µM. The IC50 (K562) was 3.71 µM and the IC50 (A549) was 19.8 µM.

`COc1cc(-c2noc(N)c2-c2cc(OC)c(OC)c(OC)c2)cc(OC)c1OC` showed an IC50 (PC-3) of over 50 µM, an IC50 (SMMC-7721 [2]) of over 50 µM and an IC50 [1] of over 50 µM. For the same molecule, the IC50 (K562) was 3.65 µM and the IC50 (A549) was over 50 µM.

For `COc1ccc(-c2noc(N)c2-c2cc(OC)c(OC)c(OC)c2)cc1OCc1ccccc1`, the IC50 (PC-3) was over 50 µM, the IC50 [1] was over 50 µM and the IC50 (A549) was 38.2 µM.

Molecule `COc1cc(-c2noc(NC(C)=O)c2-c2cc(OC)c(OC)c(OC)c2)cc(OC)c1OC` has an IC50 (PC-3) of 14.9 µM, an IC50 (SMMC-7721 [2]) of 24.6 µM and an IC50 [1] of 13.9 µM. The IC50 (K562) was 3.97 µM and the IC50 (A549) was 21.1 µM.

`COc1ccc(-c2noc(NC(C)=O)c2-c2cc(OC)c(OC)c(OC)c2)cc1OCc1ccccc1` gave an IC50 (PC-3) of over 50 µM, an IC50 [1] of over 50 µM and an IC50 (A549) of over 50 µM.

`COc1ccc(-c2c(-c3cc(OC)c(OC)c(OC)c3)noc2NC(C)=O)cc1` showed an IC50 (PC-3) of over 50 µM, an IC50 (SMMC-7721 [2]) of over 50 µM and an IC50 [1] of 10.8 µM. It also gave an IC50 (K562) of 0.38 µM and an IC50 (A549) of 10.7 µM.

Molecule `COc1cc(-c2noc(NC(C)=O)c2-c2ccc(Cl)cc2)cc(OC)c1OC` has an IC50 (PC-3) of 1.91 µM, an IC50 (SMMC-7721 [2]) of over 50 µM and an IC50 [1] of 9.53 µM. For the same molecule, the IC50 (K562) was 3.62 µM and the IC50 (A549) was 24.9 µM.

`COc1ccc(-c2noc(NC(C)=O)c2-c2cc(OC)c(OC)c(OC)c2)cc1OC` gave an IC50 (PC-3) of over 50 µM, an IC50 (SMMC-7721 [2]) of over 50 µM and an IC50 [1] of over 50 µM. It also gave an IC50 (K562) of 8.75 µM and an IC50 (A549) of over 50 µM.

`COc1ccc(-c2c(-c3cc(OC)c(OC)c(OC)c3)noc2N(C(C)=O)C(C)=O)cc1` gave an IC50 (PC-3) of 0.36 µM, an IC50 (SMMC-7721 [2]) of 1.36 µM and an IC50 [1] of 0.39 µM. For the same molecule, the IC50 [3] was 2.1 µM, the Activity (SMMC-7721 [4]) was 70% and the Activity (SMMC-7721 [5]) was 24.3%. The Activity (SMMC-7721 [6]) was 70%, the Activity (SMMC-7721 [7]) was 41.5% and the Activity (SMMC-7721 [8]) was 72%. The Activity (SMMC-7721 [9]) was 37%, the IC50 (K562) was 0.068 µM and the IC50 (A549) was 0.43 µM. For the same molecule, the Activity (SMMC-7721 [10]) was 50.4%.

With `COc1ccc(-c2noc(N)c2-c2cc(OC)c(OC)c(OC)c2)cc1OC` the IC50 (PC-3) was over 50 µM, the IC50 (SMMC-7721 [2]) was over 50 µM and the IC50 [1] was 1.66 µM. It also gave an IC50 (K562) of 1.4 µM and an IC50 (A549) of over 50 µM.

Molecule `COc1ccc(-c2c(-c3cc(OC)c(OC)c(OC)c3)noc2N(C(C)=O)C(C)=O)cc1OC` has an IC50 (PC-3) of over 50 µM, an IC50 (SMMC-7721 [2]) of over 50 µM and an IC50 [1] of over 50 µM. It also gave an IC50 (K562) of 4.29 µM and an IC50 (A549) of over 50 µM.

Work on `COc1ccc(-c2noc(NC(C)=O)c2-c2cc(OC)c(OC)c(OC)c2)cc1` yielded an IC50 (PC-3) of over 50 µM, an IC50 (SMMC-7721 [2]) of over 50 µM and an IC50 [1] of over 50 µM. For the same molecule, the IC50 (K562) was 1 µM and the IC50 (A549) was over 50 µM.

Molecule `COc1ccc(-c2c(-c3cc(OC)c(OC)c(OC)c3)noc2N)cc1` has an IC50 (PC-3) of 3.03 µM, an IC50 (SMMC-7721 [2]) of 12 µM and an IC50 [1] of 5.84 µM. The IC50 [3] was 1.8 µM, the IC50 (K562) was 0.04 µM and the IC50 (A549) was 4.49 µM.

In the case of `COc1cc(-c2noc(N(C(C)=O)C(C)=O)c2-c2ccc(Cl)cc2)cc(OC)c1OC`, the IC50 (PC-3) is reported as 2.63 µM, the IC50 (SMMC-7721 [2]) is reported as over 50 µM and the IC50 [1] is reported as 39.8 µM. The IC50 (K562) was 3.96 µM and the IC50 (A549) was over 50 µM.

`COc1ccc(-c2noc(N)c2-c2cc(OC)c(OC)c(OC)c2)cc1` showed an IC50 (PC-3) of 15 µM, an IC50 (SMMC-7721 [2]) of 39.8 µM and an IC50 [1] of 9.82 µM. The IC50 (K562) was 0.022 µM and the IC50 (A549) was 21.8 µM.

In the case of `COc1ccc(-c2noc(NC(C)=O)c2-c2cc(OC)c(OC)c(OC)c2)cc1O`, the IC50 (PC-3) is reported as over 50 µM, the IC50 [1] is reported as over 50 µM and the IC50 (A549) is reported as over 50 µM.

`COc1cc(-c2noc(N)c2-c2ccc(Cl)cc2)cc(OC)c1OC` showed an IC50 (PC-3) of over 50 µM, an IC50 (SMMC-7721 [2]) of over 50 µM and an IC50 [1] of over 50 µM. For the same molecule, the IC50 (K562) was 0.64 µM and the IC50 (A549) was over 50 µM.

`COc1ccc(/C=C\c2cc(OC)c(OC)c(OC)c2)cc1O` [COMBRETASTATIN A4] showed an IC50 (PC-3) of 5.4 µM, an IC50 (SMMC-7721 [2]) of 3.22 µM and an IC50 [1] of 4.5 µM. It also gave an IC50 (K562) of 0.046 µM and an IC50 (A549) of 0.42 µM.

Source: ChEMBL document CHEMBL1152533, “Synthesis and biological evaluation of 3,4-diaryl-5-aminoisoxazole derivatives” (Bioorg Med Chem, 2009)
